Results from ChEMBL document CHEMBL3792365, “Dioxol and dihydrodioxin analogs of 2- and 3-phenylacetonitriles as potent anti-cancer agents with nanomolar activity against a variety of human cancer cells” (2016).

What was measured:
Type in all cases: functional
[1] = Growth inhibition of human SF268 cells after 48 hrs by sulforhodamine B assay; conditions: SF-268, 48 h
Summary of the method: (§1)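 Five-dose concentration series run across a panel of 60 human tumour cell lines. GI50 is taken as the drug concentration giving a 50% reduction in net protein increase relative to untreated control cells.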

[2] = Growth inhibition of human MOLT4 cells at 10 uM after 48 hrs by sulforhodamine B assay; conditions: MOLT-4, 48 h, values are per cent of control
[3] = Growth inhibition of human HOP92 cells after 48 hrs by sulforhodamine B assay; conditions: HOP-92, 48 h
Summary of the method: (§2)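 Five-dose testing against a 60-line human tumor cell panel. GI50 is the drug concentration giving a 50% reduction in net protein increase relative to untreated control cells.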

[4] = Growth inhibition of human Hs 578T cells after 48 hrs by sulforhodamine B assay; summary of the method: as §2
[5] = Growth inhibition of human HCT15 cells after 48 hrs by sulforhodamine B assay; conditions: HCT-15, 48 h; summary of the method: as §2
[6] = system: MDA-MB-435; test: Growth inhibition of human MDA-MB-435 cells after 48 hrs by sulforhodamine B assay; conditions: MDA-MB-435, 48 h; summary of the method: as §2
[7] = Growth inhibition of human SW620 cells after 48 hrs by sulforhodamine B assay; conditions: SW-620, 48 h; summary of the method: as §1
[8] = Growth inhibition of human HCC2998 cells after 48 hrs by sulforhodamine B assay; conditions: HCC 2998, 48 h; summary of the method: as §2
[9] = Growth inhibition of human SNB19 cells after 48 hrs by sulforhodamine B assay; conditions: SNB-19, 48 h; summary of the method: as §1
[10] = system: CCRF-CEM; test: Growth inhibition of human CCRF-CEM cells after 48 hrs by sulforhodamine B assay; summary of the method: as §2
[11] = system: SR; test: Growth inhibition of human SR cells after 48 hrs by sulforhodamine B assay; summary of the method: as §1
[12] = Growth inhibition of human OVCAR4 cells after 48 hrs by sulforhodamine B assay; conditions: OVCAR-4, 48 h; summary of the method: as §1
[13] = Growth inhibition of human HCC2998 cells at 10 uM after 48 hrs by sulforhodamine B assay; conditions: HCC 2998, 48 h, values are per cent of control
[14] = system: SK-MEL-2; test: Growth inhibition of human SK-MEL-2 cells after 48 hrs by sulforhodamine B assay; conditions: SK-MEL-2, 48 h; summary of the method: as §1
[15] = Growth inhibition of human RXF393 cells at 10 uM after 48 hrs by sulforhodamine B assay; conditions: RXF 393, 48 h, values are per cent of control
[16] = system: MCF7; test: Growth inhibition of human MCF7 cells at 10 uM after 48 hrs by sulforhodamine B assay; conditions: MCF7, 48 h, values are per cent of control
[17] = Growth inhibition of human HOP92 cells at 10 uM after 48 hrs by sulforhodamine B assay; conditions: HOP-92, 48 h, values are per cent of control
[18] = Growth inhibition of human RPMI8226 cells after 48 hrs by sulforhodamine B assay; conditions: RPMI-8226, 48 h; summary of the method: as §1
[19] = Growth inhibition of human PC3 cells at 10 uM after 48 hrs by sulforhodamine B assay; conditions: PC-3, 48 h, values are per cent of control
[20] = Growth inhibition of human UO31 cells at 10 uM after 48 hrs by sulforhodamine B assay; conditions: UO-31, 48 h, values are per cent of control
[21] = Growth inhibition of human HOP62 cells at 10 uM after 48 hrs by sulforhodamine B assay; conditions: HOP-62, 48 h, values are per cent of control
[22] = Growth inhibition of human HL-60(TB) cells at 10 uM after 48 hrs by sulforhodamine B assay; conditions: HL-60, 48 h, values are per cent of control
[23] = system: CCRF-CEM; test: Growth inhibition of human CCRF-CEM cells at 10 uM after 48 hrs by sulforhodamine B assay; conditions: values are per cent of control
[24] = Growth inhibition of human SKOV3 cells after 48 hrs by sulforhodamine B assay; conditions: SK-OV-3, 48 h; summary of the method: as §1
[25] = Growth inhibition of human HCT116 cells after 48 hrs by sulforhodamine B assay; conditions: HCT-116, 48 h; summary of the method: as §2
[26] = system: Malme-3M; test: Growth inhibition of human MALME-3M cells at 10 uM after 48 hrs by sulforhodamine B assay; conditions: values are per cent of control
[27] = Growth inhibition of human COLO205 cells after 48 hrs by sulforhodamine B assay; conditions: COLO 205, 48 h; summary of the method: as §2
[28] = system: A549; test: Growth inhibition of human A549/ATCC cells after 48 hrs by sulforhodamine B assay; conditions: A549, 48 h; summary of the method: as §2
[29] = Growth inhibition of human MOLT4 cells after 48 hrs by sulforhodamine B assay; conditions: MOLT-4, 48 h; summary of the method: as §1
[30] = system: SK-MEL-28; test: Growth inhibition of human SK-MEL-28 cells at 10 uM after 48 hrs by sulforhodamine B assay; conditions: SK-MEL-28, 48 h, values are per cent of control
[31] = Growth inhibition of human UACC62 cells after 48 hrs by sulforhodamine B assay; conditions: UACC-62, 48 h
Summary of the method: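 Five-dose testing across the 60-line human tumour cell panel. GI50 is the drug concentration that gives a 50% reduction in net protein increase relative to control cells.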

[32] = Growth inhibition of human OVCAR3 cells after 48 hrs by sulforhodamine B assay; conditions: OVCAR-3, 48 h; summary of the method: as §1
[33] = Growth inhibition of human UACC257 cells at 10 uM after 48 hrs by sulforhodamine B assay; conditions: UACC-257, 48 h, values are per cent of control
[34] = system: SK-MEL-2; test: Growth inhibition of human SK-MEL-2 cells at 10 uM after 48 hrs by sulforhodamine B assay; conditions: SK-MEL-2, 48 h, values are per cent of control
[35] = Growth inhibition of human RPMI8226 cells at 10 uM after 48 hrs by sulforhodamine B assay; conditions: RPMI-8226, 48 h, values are per cent of control
[36] = system: NCI-H522; test: Growth inhibition of human NCI-H522 cells after 48 hrs by sulforhodamine B assay; conditions: NCI-H522, 48 h; summary of the method: as §1
[37] = Growth inhibition of human PC3 cells after 48 hrs by sulforhodamine B assay; conditions: PC-3, 48 h; summary of the method: as §1
[38] = Growth inhibition of human IGROV1 cells at 10 uM after 48 hrs by sulforhodamine B assay; conditions: IGROV-1, 48 h, values are per cent of control
[39] = system: 786-0; test: Growth inhibition of human 786-0 cells at 10 uM after 48 hrs by sulforhodamine B assay; conditions: 786-0, 48 h, values are per cent of control
[40] = Growth inhibition of human SNB75 cells at 10 uM after 48 hrs by sulforhodamine B assay; conditions: SNB-75, 48 h, values are per cent of control
[41] = system: KM12; test: Growth inhibition of human KM12 cells after 48 hrs by sulforhodamine B assay; conditions: KM12, 48 h; summary of the method: as §2
[42] = system: SK-MEL-28; test: Growth inhibition of human SK-MEL-28 cells after 48 hrs by sulforhodamine B assay; conditions: SK-MEL-28, 48 h; summary of the method: as §1
[43] = Growth inhibition of human OVCAR3 cells at 10 uM after 48 hrs by sulforhodamine B assay; conditions: OVCAR-3, 48 h, values are per cent of control
[44] = Growth inhibition of human LOXIMVI cells after 48 hrs by sulforhodamine B assay; conditions: LOX IMVI; summary of the method: as §2

Compound: COc1ccc(/C(C#N)=C/c2ccc3c(c2)OCCO3)cc1
- GI50 [1]: > 100000 nM
- growth, % of control at 10 µM [2]: 32.2%
- GI50 [3]: > 100 µM
- GI50 [4]: > 100000 nM
- GI50 [5]: 2100 nM
- GI50 [6]: 510 nM
- GI50 [7]: 3930 nM
- GI50 [8]: 7.78 µM
- GI50 [9]: > 100000 nM
- GI50 [10]: > 100000 nM
- GI50 [11]: 2760 nM
- GI50 [12]: 24.9 µM
- growth, % of control at 10 µM [13]: 55.7%
- GI50 [14]: 36.8 µM
- growth, % of control at 10 µM [15]: 77.3%
- growth, % of control at 10 µM [16]: 24.4%
- growth, % of control at 10 µM [17]: 89%
- GI50 [18]: > 100000 nM
- growth, % of control at 10 µM [19]: 70.9%
- growth, % of control at 10 µM [20]: 73.2%
- growth, % of control at 10 µM [21]: 68.3%
- growth, % of control at 10 µM [22]: 38%
- growth, % of control at 10 µM [23]: 58.7%
- GI50 [24]: > 100000 nM
- GI50 [25]: 6.33 µM
- growth, % of control at 10 µM [26]: 64.6%
- GI50 [27]: > 100000 nM
- GI50 [28]: 21.7 µM
- GI50 [29]: > 100000 nM
- growth, % of control at 10 µM [30]: 75.3%
- GI50 [31]: 8.68 µM
- GI50 [32]: 37.1 µM
- growth, % of control at 10 µM [33]: 76.7%
- growth, % of control at 10 µM [34]: 36%
- growth, % of control at 10 µM [35]: 80.8%
- GI50 [36]: > 100000 nM
- GI50 [37]: > 100000 nM
- growth, % of control at 10 µM [38]: 71.3%
- growth, % of control at 10 µM [39]: 80.2%
- growth, % of control at 10 µM [40]: 61.1%
- GI50 [41]: 4260 nM
- GI50 [42]: > 100000 nM

Compound: COc1ccc(/C=C(\C#N)c2ccc3c(c2)OCO3)cc1
- GI50 [1]: 730 nM
- growth, % of control at 10 µM [2]: 19.5%
- GI50 [3]: 4.22 µM
- GI50 [4]: 460 nM
- GI50 [5]: 70 nM
- GI50 [6]: 30 nM
- GI50 [7]: 120 nM
- GI50 [8]: 5.26 µM
- GI50 [9]: 750 nM
- GI50 [10]: 250 nM
- GI50 [11]: 50 nM
- growth, % of control at 10 µM [43]: 4.9%
- growth, % of control at 10 µM [13]: 49.4%
- GI50 [14]: 0.21 µM
- growth, % of control at 10 µM [15]: 23.3%
- growth, % of control at 10 µM [16]: 20.7%
- growth, % of control at 10 µM [17]: 40.4%
- GI50 [18]: 490 nM
- growth, % of control at 10 µM [19]: 21.2%
- growth, % of control at 10 µM [20]: 28%
- growth, % of control at 10 µM [21]: 43.8%
- growth, % of control at 10 µM [22]: 0.1%
- growth, % of control at 10 µM [23]: 21.6%
- GI50 [24]: 400 nM
- GI50 [25]: 0.22 µM
- growth, % of control at 10 µM [26]: 24.3%
- GI50 [27]: 140 nM
- GI50 [28]: 0.27 µM
- GI50 [29]: 450 nM
- growth, % of control at 10 µM [30]: 40.7%
- GI50 [31]: 0.59 µM
- GI50 [32]: 0.27 µM
- growth, % of control at 10 µM [33]: 23%
- growth, % of control at 10 µM [34]: -17.7%
- growth, % of control at 10 µM [35]: 18.9%
- GI50 [44]: 570 nM
- GI50 [36]: 40 nM
- GI50 [37]: 320 nM
- growth, % of control at 10 µM [38]: 46.3%
- growth, % of control at 10 µM [39]: 50.3%
- growth, % of control at 10 µM [40]: 2.2%
- GI50 [41]: 70 nM
- GI50 [42]: 450 nM
